Results on 18 compounds are retold here after publication PMC9605878 (Cell Chemical Biology, 2022).

Structures are written as SMILES. ≈ marks a conversion by molar mass, not a printed value. Read-outs that look alike come from different tables or passages of the source. Where only a bound is given, the exact number is not on record here.

One data set concerns S. aureus strain RN6390B. The data set can be described thus: S. aureus MIC, broth microdilution. The data set is classed as cell-based, Staphylococcus aureus. In outline: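 Broth microdilution MIC in Müller–Hinton broth at 37°C; S. aureus also tested in MHB containing 10% FBS.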
Background: Broth dilution looks for growth in wells or tubes with falling amounts of substance.

A further data set can be described thus: Chrome azurol S. The conditions noted are these: 50 μM, PBS pH 7.4. The data set is classed as physicochemical. The method in brief:
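PBS (pH 7.4) with test compound (50 μM), or without it as reference, mixed with an equal volume of CAS assay solution. A630 read after 15 min at room temperature. Siderophore units = […].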

The test system of data set [1] is S. aureus membranes. The data set can be described thus: Membrane dipole potential. The data set is classed as binding, Staphylococcus aureus. Particulars: for change in membrane dipole potential: fixed concentration 40 μM, fluorescence ratio R(460/520). In outline: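 Isolated S. aureus membranes labelled with the dipole-potential probe di-8-ANEPPS. Dipole potential change followed as fluorescence ratio R(460/520), at a fixed 40 μM per compound. Kd obtained from binding curves versus compound concentration by the dual-wavelength ratiometric method, with methanol included. Mean of three independent experiments ±SD.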

Data set [2] deals with defibrinated rabbit red blood cells. Description: Haemolytic activity. The data set is classed as cell-based. The method in brief:
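Defibrinated rabbit blood incubated in PBS for 60 min with test compound or Triton X-100 (positive control). Samples pelleted and supernatant A543 measured. Percent haemolysis calculated relative to the Triton X-100 control.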

Another data set concerns Staphylococcal cells. Description: Dissipation of transmembrane potential. The data set is classed as cell-based, Staphylococcus aureus. The conditions noted are these: 10 μM test compound. In outline:
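Staphylococcal cells suspended in 50 mM potassium phosphate buffer, pH 7, with 5 μM DiSC3(5). Fluorescence (ex 650, em 680 nm) monitored over 200 s. Test compound (10 μM) added once signal stabilised. Valinomycin (5 μM) then added for complete depolarisation. Novobiocin and chloramphenicol (10 μg/ml) served as negative controls. Three independent repeats, representative traces.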

For another data set, the system named is PqsR. The conditions noted are these: read-out: PqsR IC50; ref Ilangovan et al., 2013; cited from earlier work.
The subject of data set [3] is S. aureus strain USA300 JE2. The data set can be described thus: Membrane permeabilization. The data set is classed as cell-based, Staphylococcus aureus. Particulars: 10 μM, relative to nisin 0.6 μM. The method in brief: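 USA300 JE2 grown overnight in CYGP, washed in 100 mM phosphate buffer pH 7, resuspended to OD600 0.1 and exposed to test compound for 1 h at 37°C. Nisin (0.6 μM) used as positive control. Cell-free supernatant ATP measured by luminescence kit. For PI uptake, cells held in phosphate buffer pH 7 with PI (10 μg/ml), 10 min dark at RT, washed, then read (ex 575/em 630 nm). Mean of three experiments ±SD.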

For data set [4], the system named is P. aeruginosa PAO1 in mixed biofilm with S. aureus SH1000. Description: Mixed-species biofilm, P. aeruginosa component. The data set is classed as cell-based, Pseudomonas aeruginosa. Particulars: tobramycin alone (100 μg/mL, 4 h). In outline: (§1)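 GFP-tagged S. aureus SH1000 and mCherry-tagged P. aeruginosa PAO1 grown 16 h in RPMI-1640, diluted 1:100, regrown to OD600 ~0.5, then diluted to OD600 0.1 and 0.01 respectively. S. aureus seeded on glass coverslips for 1 h static, then P. aeruginosa added (10:1). Test compound (100 μM) or DMSO added; 48 h at 37°C. Where required, tobramycin (100 μg/mL) added for a further 4 h. Confocal imaging, biomass quantified per species; 3 experiments ±SD.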

Data set [5] relates to S. aureus SH1000 in mixed biofilm with P. aeruginosa PAO1. Description: Mixed-species biofilm, S. aureus component. The data set is classed as cell-based, Staphylococcus aureus. The conditions noted are these: tobramycin alone (100 μg/mL, 4 h). The method in brief: as §1
Data set [6] concerns the target S. aureus membranes. The conditions noted are these: read-out: Kd (membrane-active agent); ref Murray et al., 2014; cited from earlier work.
The mark [7] stands for this setting: S. aureus RN6390B, broth microdilution.

For `CCCCCCCCCc1nc2cc(F)ccc2c(=O)n1OC` [Compound 39], the MIC (as a rule, the lowest concentration that inhibits growth of the organism) against S. aureus strain RN6390B (setting [7]) is over 100 µM. For `CCCCCCCc1[nH]c2ccccc2c(=O)c1O` [PQS, 2-Heptyl-3-hydroxy-4(1H)-quinolone], in the data set “Chrome azurol S”, the iron-chelating properties entry is “sequestered iron”. Regarding `CCCCCCCc1nc2ccccc2c(=O)[nH]1` [Compound 1], the MIC in the data set on S. aureus strain RN6390B (setting [7]) was over 100 µM. Consider `CCCCCCCCCc1[nH]c2ccccc2c(=O)c1O` [Compound C9-PQS, reference compound], for which the “change in membrane dipole potential” value in the data set on S. aureus membranes [1] is reported as “little impact”. Take `CCCCCCCCCc1nc2cc(Cl)ccc2c(=O)n1N` [Compound 19]: the “change in membrane dipole potential” value with S. aureus membranes [1] was “increased”. The “hemolytic activity” value in data set [2] is on record as “not hemolytic”. For the same compound, the “DiSC3(5) fluorescence / transmembrane potential” value in the data set with Staphylococcal cells is on record as “does not increase fluorescence”. The compound also displayed an MIC in the data set on S. aureus strain RN6390B (setting [7]) of over 100 µM. Moreover, the IC50 (in general, the concentration at which inhibition is half-maximal) in the data set on PqsR was 5 µM. As for `CCCCCCCCCc1nc2ccccc2c(=O)[nH]1` [Compound 2], the “change in membrane dipole potential” value with S. aureus membranes [1] is “little impact”. The MIC in the data set on S. aureus strain RN6390B (setting [7]) was over 100 µM. `CCCCCCCCCc1nc2cc(Cl)ccc2c(=O)n1CCO` [Compound 45, 7-Chloro-3-(2-hydroxyethyl)-2-n-nonylquinazolin-4(3H)-one]: the MIC in the data set on S. aureus strain RN6390B (setting [7]) is over 100 µM; in the data set on S. aureus strain RN6390B (Staphylococcus aureus, RN6390B), over 100 µM. In the data set on S. aureus strain RN6390B (Staphylococcus aureus, RN6390B), `CCCCCCCCCc1nc2cc(Cl)ccc2c(=O)[nH]1` [Compound 4, 7-Chloro-2-n-nonylquinazolin-4(3H)-one] returned an MIC of over 100 µM.

Turning to `CCCCCCCC1Nc2ccccc2S(=O)(=O)N1` (stereo not shown) [Compound 5, 3-n-Heptyl-3,4-dihydro-2H-benzo[e][1,2,4]thiadiazine 1,1-dioxide], the “S. aureus growth-inhibitory activity” value in the data set with S. aureus strain RN6390B is “inactive”. In the data set with S. aureus strain RN6390B (Staphylococcus aureus, RN6390B), this compound showed an MIC of over 100 µM. As for `CCCCCCCc1nc2ccccc2c(=O)n1N` [Compound 8], the MIC in the data set with S. aureus strain RN6390B (setting [7]) is over 100 µM. Still for that read-out and setting: the same measure for `CCCCCCCCCc1nc2cc(F)c(F)cc2c(=O)n1N` [Compound 22]: over 100 µM; for `CCCCCc1nc2ccccc2c(=O)n1N` [Compound 7]: over 100 µM; for `CCCCCCCCCc1nc2cc(F)ccc2c(=O)n1N` [Compound 18]: over 100 µM. For `CCCCCCCCCc1nc2cc(Cl)ccc2c(=O)n1CCCCN` [Compound 35, 3-(4-Aminobutyl)-7-chloro-2-n-nonylquinazolin-4(3H)-one], the “change in membrane dipole potential” value in the data set with S. aureus membranes [1] is listed as “greatest changes in dipole potential”. Also, the Kd (as a rule, the concentration at which binding is half-saturated) at S. aureus membranes [1] (read-out: Kd (membrane binding), binding curves, di-8-ANEPPS) came to 5.2 ± 0.3 µM. For the same compound, the “cellular ATP loss and PI uptake” value in [3] is reported as “significant cellular ATP loss alongside the reciprocal uptake of PI”. Also, the “DiSC3(5) fluorescence / transmembrane potential” value in the data set on Staphylococcal cells is on record as “increase in fluorescence”. This compound yielded an MIC in the data set on S. aureus strain RN6390B (Staphylococcus aureus, RN6390B) of 12.5 µM (≈ 4.72 µg/mL).

In the case of `Cc1nc2ccccc2c(=O)n1N` [Compound 17, 3-Amino-2-methylquinazolin-4(3H)-one], in the data set on S. aureus strain RN6390B (Staphylococcus aureus, RN6390B), the MIC is over 100 µM. As for `NC[C@H]1O[C@H](O[C@H]2[C@H](O)[C@@H](O[C@H]3O[C@H](CO)[C@@H](O)[C@H](N)[C@H]3O)[C@H](N)C[C@@H]2N)[C@H](N)C[C@@H]1O` [tobramycin], the “reduction of P. aeruginosa biomass” value in data set [4] is given as about 60%. Further, the S. aureus biomass result in data set [5] is given as “clearly protected”. On to `CCCCCCCCCC1Nc2ccccc2S(=O)(=O)N1` (stereo not shown) [Compound 6, 3-n-Nonyl-3,4-dihydro-2H-benzo[e][1,2,4]thiadiazine 1,1-dioxide], for which the “S. aureus growth-inhibitory activity” value with S. aureus strain RN6390B was “inactive”. Moreover, the MIC against S. aureus strain RN6390B (Staphylococcus aureus, RN6390B) is over 100 µM.

As to `CCCCCCCCCCCCCC(=O)C1=C(O)COC1=O` [Compound C14-TOA, 3-tetradecanoyltetronic acid], on S. aureus membranes [6], the Kd is 4 µM.
